Screening results (PubChem BioAssay)
Shown are actives, neighbours in structure and some others; about 2.8% of the full set was active somewhere.
HTR2A ag – activates the mouse 5-HT2A serotonin receptor; P35363; CHO-K1 mHTR2A beta-arrestin complementation, luminescence; percent of 30 µM serotonin response; activation, % at 7.6 µM; 360,000 compounds, 0.66% hits; AID 624169;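 active = activation above a run cutoff, the mean activation of all tested compounds plus 3 SD, cut at about 14% in these data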;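 also: 0% = plate median of compound wells and 100% = 30 µM serotonin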
MC4R barr agon – agonists of human melanocortin 4 receptor (MC4R) beta-arrestin | U2OS MC4R beta-arrestin complementation, luminescence; percent of melanotan II response, DMSO zero | activation, % at 8.9 µM | 360,000 compounds, 0.98% hits;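 active = activation above a per-plate cutoff, the mean activation of sample wells on that plate plus 3 SD, cut at about 8% in these data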
MC4R antagonist – human MC4R antagonism in cAMP assay; MC4R-expressing cells, MTII-stimulated cAMP, LANCE TR-FRET; inhibition, % at 6.5 µM; 360,000 compounds, 0.48% hits; AID 540295;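 active = inhibition above its plate's cutoff, the mean of tested wells on that plate plus 3 SD, cut at about 29% in these data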;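 also: 0% = Melanotan II alone and 100% = Melanotan II plus saturating MCL0020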
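material = U2OS cells stably expressing human melanocortin 4 receptor (MC4R) | also added = Melanotan II challenge | dosing = single nominal compound dose of 6.5 µM | detection = TR-FRET with Eu-cAMP and labeled anti-cAMP, 671 nm | replication = singlicate | timing = compound 30 min, challenge 1 h, detection 1 h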
EBI2 antag – blocks human EBI2 receptor beta-arrestin signaling; P32249; EBI2 beta-arrestin recruitment, luminescence, 7a,25-OHC stimulated; inhibition, % at 5 µM; 360,000 compounds, 0.81% hits; in the data active = inhibition above about 38%;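 also: enzyme fragment complementation signal reports receptor beta-arrestin coupling in cells; 0% = agonist plus DMSO wells and 100% = wells without agonist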
MC4R barr conf – human MC4R beta-arrestin agonism confirmation; shares compounds with MC4R barr agon; U2OS MC4R beta-arrestin recruitment, luminescence; scaled DMSO 0%, Melanotan II 100%; activation, % at 8.9 µM; 2,400 compounds, 31% hits; AID 602192;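 active = mean activation across replicates above the hit cutoff set in the earlier primary screen, cut at about 8% in these data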
MOR DOR agonist – activates mu-delta opioid heterodimer, MC4R agonist counter-screen; shares compounds with MC4R barr agon; U2OS PathHunter beta-arrestin, beta-gal luminescence; percent of deltorphin B response, DMSO zero; activation, % at 9.2 µM; 2,400 compounds, 5.8% hits; AID 602194;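 active = mean activation across replicates exceeds the hit threshold derived in the earlier primary screen, cut at about 18% in these data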;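 also: 100% = deltorphin B at 0.9 µM final and 0% = DMSO alone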
Target sequence (P35372 whole entry, looked up): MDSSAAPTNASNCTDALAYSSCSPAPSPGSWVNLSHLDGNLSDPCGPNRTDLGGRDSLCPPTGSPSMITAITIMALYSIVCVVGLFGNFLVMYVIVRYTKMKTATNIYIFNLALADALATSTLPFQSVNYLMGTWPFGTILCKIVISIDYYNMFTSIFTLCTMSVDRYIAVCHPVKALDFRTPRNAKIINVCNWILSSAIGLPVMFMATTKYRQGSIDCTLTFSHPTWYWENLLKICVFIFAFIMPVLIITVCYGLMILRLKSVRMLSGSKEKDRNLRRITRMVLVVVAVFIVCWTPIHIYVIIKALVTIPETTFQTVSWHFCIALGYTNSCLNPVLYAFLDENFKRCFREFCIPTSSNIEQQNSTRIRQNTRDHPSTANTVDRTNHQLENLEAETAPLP
Target sequence (P41143 whole entry, looked up): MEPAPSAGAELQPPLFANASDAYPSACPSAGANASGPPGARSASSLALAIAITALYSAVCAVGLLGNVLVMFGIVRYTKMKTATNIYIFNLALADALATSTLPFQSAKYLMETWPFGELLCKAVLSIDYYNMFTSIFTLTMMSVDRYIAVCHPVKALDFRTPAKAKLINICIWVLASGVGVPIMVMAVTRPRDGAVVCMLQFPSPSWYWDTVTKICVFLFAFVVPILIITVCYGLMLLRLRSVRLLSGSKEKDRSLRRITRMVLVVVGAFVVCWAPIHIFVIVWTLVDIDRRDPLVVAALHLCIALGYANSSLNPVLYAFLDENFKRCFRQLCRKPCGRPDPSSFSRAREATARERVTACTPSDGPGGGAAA
An asterisk follows results filed as active; nt = no result shown.

SMILES	HTR2A ag	MC4R barr agon	MC4R antagonist	EBI2 antag	MC4R barr conf	MOR DOR agonist
COc1ccc2cc(CNCCOCCOCCNCc3ccc4cc(OC)ccc4c3)ccc2c1	-6	17*	5	-26	58*	20*
O=C(COC(=O)CCc1c[nH]c2ccccc12)Nc1cc([N+](=O)[O-])ccc1Cl	0	0	5	0	nt	nt
Cc1ccccc1OCc1nc(-c2ccc(NC(=O)c3ccco3)cc2)no1	13	23*	4	3	0	5
COc1ccc(-c2oc3ccc(-c4ccc(OC)nc4)cc3c2C#CC2(O)CCCCC2)cc1	7	13*	11	6	11*	4
N#Cc1c(N)nc(-c2ccccc2)nc1-c1ccccc1	-1	13*	-3	3	0	6
CC1CCc2nc(NC(=O)CSc3nc4ccccc4o3)sc2C1 (stereo not given)	3	14*	3	1	4	10
COc1cc2nc(CN3CCN(S(=O)(=O)c4c(F)cccc4F)CC3)[nH]c(=O)c2cc1OC	0	-3	7	36	nt	nt
CN(Cc1ccccc1)C(=S)NC(=O)c1ccc(-c2ccccc2)cc1	-3	28*	-4	8	-5	2
CCN1CCN(CCNC(=O)c2ccc(/C=C3\Sc4ccccc4N(Cc4ccccc4F)C3=O)cc2)CC1	-13	12*	1	2	17*	3
Cc1ccc(C)c(N2CCN(CCCNC(=O)Cn3cccc3C(=O)c3ccccc3C)CC2)c1	-4	12*	9	7	14*	15
CCCn1nnc(NC(=O)c2ccc(-c3cc(Cl)ccc3Cl)o2)n1	-2	9.6*	2	-2	8	3
COc1ccc(/C(C)=N/NC(=O)c2nnn(-c3nonc3N)c2CN(C)c2ccccc2)cc1	-5	13*	-8	-7	3	8
CCn1nccc1NC(=O)c1csc([C@@H]2O[C@H](CO)[C@H](O)[C@H](O)[C@H]2O)n1	9	-2	-1	-3	nt	nt
COc1ccc(/C=C2/SC(=S)N(Cc3ccccc3)C2=O)cc1O	-1	12*	7	15	8	5
CCCCn1c(N)c(N(CCOC)C(=O)c2ccc(Cl)c(S(=O)(=O)N3CCCCC3)c2)c(=O)[nH]c1=O	-4	-2	20	3	nt	nt
CCc1nc2ccc(C(=O)N3CCCCC3)cn2c1N(CCC(C)C)CCN(C)C	-2	0	0	-13	nt	nt
CC(=O)N1Cc2cc(C(=O)NCC(F)(F)F)nc(-c3cccc(-c4cccnc4)c3)c2[C@@H]1CCO	-1	nt	nt	7	nt	nt
COc1ccc(/C=C2\SC(=S)N(CCC(=O)Nc3cccc(O)c3)C2=O)cc1	-1	21*	-3	26	3	4
N#C/C(=C/C1=C(N2CCOCC2)C(=C/c2ccc(Cl)cc2)/CC1)C(=O)Nc1ccccc1F	2	-1	3	21	nt	nt
C[C@@H]1CN([C@@H](C)CO)C(=O)CCCn2nncc2CO[C@@H]1CN(C)C(=O)C1CCCCC1	2	2	3	-2	nt	nt
CC1(Oc2ccc(Cl)cc2)CCN(Cc2ccc(-c3ccccn3)cc2)C1 (stereo not given)	12	13*	3	-11	7	8
Cc1noc(C)c1CSc1nc2sc(C)c(C)c2c(=O)n1-c1ccccc1	4	11*	7	18	-2	5
CCOc1ncccc1C(=O)OCC(=O)c1ccc(Br)s1	1	2	1	-3	nt	nt
N#C/C(=C\c1c(Oc2ccc(Cl)cc2)nc2ccccn2c1=O)C(=O)NC1CCS(=O)(=O)C1 (stereo not given)	1	0	-3	-5	nt	nt
Nc1c([N+](=O)[O-])cc2c3c(cccc13)CC2	-5	nt	nt	-1	nt	nt
SMILES	HTR2A ag	MC4R barr agon	MC4R antagonist	EBI2 antag	MC4R barr conf	MOR DOR agonist
CCOc1ccc(CC(=O)Nc2c(C(=O)Nc3ccccc3)oc3ccccc23)cc1OCC	-4	15*	2	-53	11*	1
O=C(OC1CCOC1=O)c1ccc(Cl)c(S(=O)(=O)N2CCOCC2)c1 (stereo not given)	-7	-2	11	-2	nt	nt
COc1cccc(-c2noc(-c3ccc4c(c3)OCO4)n2)c1	1	11*	5	5	0	3
CCOc1ccc(-c2nnn(CC(=O)Nc3cc(OC)cc(OC)c3)n2)cc1OCC	3	11*	-2	13	4	7
C/C(=N/NC(=O)CNC(=O)c1ccccc1F)c1ccc2c(c1)CCCC2	-1	0	8	-2	nt	nt
Cc1ccc(NC(=O)/C(C#N)=C/c2ccc(Sc3nc(C)cc(C)n3)o2)cc1	-2	23*	18	9	6	22*
CCCC#Cc1cnc2c(c1)C(=O)N([C@H](C)CO)C[C@@H](C)[C@H](CN(C)S(=O)(=O)c1cccc(OC)c1)O2	-4	-1	13	8	nt	nt
O=C(/C=C/c1ccccc1)NCCC1=CCCCC1	-2	0	0	44	nt	nt
COc1cc(/C=N/NC(=O)c2ccncc2)ccc1OC(=O)c1ccccc1Cl	-2	3	8	6	nt	nt
CC(=O)c1ccc(OC2(C)CCN(Cc3ccc4c(c3)OCCO4)C2)cc1 (stereo not given)	-2	-1	-5	-10	nt	nt
C=CCNC(=O)NC(=O)CSc1nc2cc([N+](=O)[O-])ccc2n1-c1cccc(C(F)(F)F)c1	5	11*	7	24	3	6
O=C(c1cc2c(=O)oc3ccccc3c2s1)N1CCOCC1	6	1	6	13	nt	nt
Cc1ccc(S(=O)(=O)N2CCN(CCNC(=O)C(=O)Nc3ccc(F)cc3)CC2)cc1	0	14*	24	5	0	6
N#Cc1ccccc1OCC(=O)Nc1c(C(=O)C2CC2)oc2ccccc12	-4	22*	0	25	8.9*	7
CC(C)(C)C(=O)NC(=S)Nc1sc2c(c1C#N)CCCCC2	3	17*	-5	3	-3	2
CN(C(=O)c1cccn(Cc2ccccc2)c1=O)c1ccccc1	5	-1	21	-6	nt	nt
CCOc1cc(CNc2ccccc2)cc(Br)c1OCC(=O)NC(C)(C)C	2	2	-8	33	nt	nt
Cc1cccc(N2CCN(C3=NC(=O)/C(=C\c4cn[nH]c4-c4ccccc4)S3)CC2)c1	1	16*	9	-11	6	6
Cc1ccc(CCNc2ccc3ccccc3c2)cn1	-6	-2	6	27	nt	nt
C=CCN1C(=O)N/C(=C/c2ccc(C)o2)C1=O	-1	-1	-5	0	nt	nt
CC(=O)N1CCN(c2nnc(-c3ccc(C)cc3)c3ccccc23)CC1	-2	-2	8	1	nt	nt
Cc1cc(C(=O)N2CCCC2(C)C(=O)NCC(C)C)nn1C(C)(C)C (stereo not given)	-5	-1	4	-2	nt	nt
Cc1noc(C)c1COc1cccc(C(=O)OCC(=O)NC(=O)c2ccc(OC(F)F)cc2)c1	6	25*	6	-6	6	4
